Source: PubChem BioAssay
Many of the other results were omitted from the sample, so hits are more common in it than they were.
PTEN del growth = growth suppression of PTEN-null HCT116, primary screen, cell-based, CellTiter-Glo; 140,000 tested, 1.2% active; viability, % at 10 µM; HCT116 PTEN-null viability, 60 h; stronger effect = lower value;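 active = viability at or below a set limit, 4 SD under the median of all tested compounds, cut at about 3.7% in these data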;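 also: PTEN knockout HCT116 line with beta catenin targeted HCT116 as companion control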
HUVEC prolif 384 = inhibitors of HUVEC proliferation, primary screen, cell-based, 384-well; viability, % at 10 µM (by protocol); CellTiter-Glo luminescence, 72 h; stronger effect = lower value; 86,000 tested, 1.1% active;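 active = viability at or below 30%; inactive = viability above 30%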;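 also: 100% = median luminescence of DMSO-only cell control wells on each plate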
HCT116 bCat-KO = primary screen for growth suppressors in beta-catenin knockout HCT116 cells (colon tumor, human); HCT116 beta-catenin knockout viability, CellTiter-Glo, 60 h; stronger effect = lower value; viability, % at 10 µM; 140,000 tested, 1.5% active; AID 818, 2007;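 active = viability at or under a set limit, the compound median less 4 SD, cut at about 6% in these data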;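 also: 0% = Hyamine 1622 control at 20 µM and 100% = untreated cell control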
Fibroblast inh = antiproliferative effect on LL 47 fibroblasts – human, LL 47 cells, CellTiter-Glo luminescence, primary screen | AID 719, 2007 | 85,000 tested, 1.1% active | viability, % at 10 µM | LL 47 human lung fibroblast viability, ATP luminescence; stronger effect = lower value;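 active = viability at or below 50% in the single dose screen; inactive = viability above 50%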;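 also: compound exposure lasted 72 h before the ATP readout; 100% = median luminescence of untreated cell-only wells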
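Test system: LL 47 human lung fibroblasts / Incubation: 72 h compound exposure at 37 °C after overnight plating / Technique: luminescent ATP detection, CellTiter-Glo / Compound dosing: 0.1% DMSO in all compound wells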
H69AR growth 86K = proliferation blockers of H69AR lung cancer cells, primary screen, cell-based, human, 86K library | viability, % at 10 µM | H69AR lung tumor viability, ATP luminescence, 72 h; stronger effect = lower value | 85,000 tested, 6% active;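 active = viability at or below 40%; inactive = viability above 40%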;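 also: multidrug resistant small cell line overexpressing MRP-1 efflux transporter; 100% = mean luminescence of untreated control wells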
An asterisk follows results filed as active.

`N#Cc1c(NC(=O)CSc2nnc(-c3ccccc3O)n2-c2ccccc2)sc2c1CCCC2` gave PTEN del growth 56.5, HUVEC prolif 384 86.6, HCT116 bCat-KO 59.0, Fibroblast inh 99.0 and H69AR growth 86K 48.7.
Screening Cc1cc(NCCN2CCOCC2)n2nc(C)c(-c3ccccc3)c2n1 returned PTEN del growth 88.7, HUVEC prolif 384 88.7, HCT116 bCat-KO 87.2, Fibroblast inh 89.7 and H69AR growth 86K 27.3*.
COc1ccc(-c2cnnc(N/N=C/c3c(C)nn(-c4ccccc4)c3Cl)n2)cc1 was read as PTEN del growth 2.9* and HCT116 bCat-KO 4.7*.
For CCC1CCCCN1C(=O)CSc1nnc(-c2c[nH]c3ccccc23)o1 (centres undefined) the results were PTEN del growth 79.5, HUVEC prolif 384 108.5, HCT116 bCat-KO 75.2, Fibroblast inh 93.4 and H69AR growth 86K 34.5*.
`O=C(Nc1cccc(-c2nc3ccccc3[nH]2)c1)c1ccco1` gave PTEN del growth 83.7, HUVEC prolif 384 76.7, HCT116 bCat-KO 96.4, Fibroblast inh 95.5 and H69AR growth 86K 34.1*.
ClC(Cl)(c1nnnn1-c1ccccc1)c1nnnn1-c1ccccc1 was read as PTEN del growth 1.9* and HCT116 bCat-KO 1.3*.
Cc1cc2c(ccc3c2no[n+]3[O-])nn1 was read as PTEN del growth 72.4, HUVEC prolif 384 99.0, HCT116 bCat-KO 68.6, Fibroblast inh 91.9 and H69AR growth 86K 36.7*.
Screening N#Cc1cc2c(nc1SCC(=O)Nc1sc3c(c1C#N)CCC3)CCC2 returned PTEN del growth 88.0, HUVEC prolif 384 56.7, HCT116 bCat-KO 104.0, Fibroblast inh 86.0 and H69AR growth 86K 33.8*.
For CN(C)CCCN(C(=O)c1ccc2c(c1)CCCC2)c1nc2ccc(Cl)cc2s1 the results were PTEN del growth 2.7* and HCT116 bCat-KO 3.6*.
Screening N#Cc1c(/N=C/c2cc(Br)cs2)sc2c1CCC2 returned HUVEC prolif 384 102.1, Fibroblast inh 105.3 and H69AR growth 86K 72.3.
CSC1=NC2(CC(c3ccccc3)Oc3cc(O)ccc32)CC(C)(C)N1 (centres undefined) was read as PTEN del growth 68.5, HUVEC prolif 384 79.6, HCT116 bCat-KO 65.8, Fibroblast inh 91.1 and H69AR growth 86K 69.7.
For COc1ccc(C2c3c(oc4ccccc4c3=O)C(=O)N2c2ccccn2)cc1 (centres undefined) the results were PTEN del growth 73.9, HUVEC prolif 384 99.3, HCT116 bCat-KO 73.6, Fibroblast inh 87.7 and H69AR growth 86K 78.1.
Screening CCN(CC)c1ccc(N=Cc2ccccc2[N+](=O)[O-])cc1 returned PTEN del growth 52.6 and HCT116 bCat-KO 46.4.
Screening O=C(Nc1ccc(F)cc1)c1nc[nH]c1C(=O)Nc1ccc([N+](=O)[O-])cc1 returned PTEN del growth 1.4* and HCT116 bCat-KO 1.3*.
O=c1c2cccc3c2c(nn1-c1ccccc1)-c1ccccc1-3 was read as PTEN del growth 69.0 and HCT116 bCat-KO 74.4.
For COc1ccc(N2C(N)=NC(N)=NC23CCCC3)cc1 the results were PTEN del growth 93.0, HUVEC prolif 384 93.6, HCT116 bCat-KO 92.8, Fibroblast inh 91.2 and H69AR growth 86K 90.6.
For COc1ccc(CNC(=O)CCSc2nc(-c3ccc4c(c3)OCO4)cc(C(F)(F)F)n2)cc1 the results were PTEN del growth 60.7, HUVEC prolif 384 64.1, HCT116 bCat-KO 70.7, Fibroblast inh 96.6 and H69AR growth 86K 32.6*.
`CCOC(=O)C(CC)Sc1nnc2cc(C)c3ccccc3n12` (centres undefined) gave PTEN del growth 89.9, HUVEC prolif 384 95.2, HCT116 bCat-KO 84.4, Fibroblast inh 103.1 and H69AR growth 86K 72.4.
CCCCCCn1c(C)nc2c(c1=O)c1nc3ccccc3nc1n2/N=C/c1ccco1 was read as PTEN del growth 71.1, HUVEC prolif 384 17.8*, HCT116 bCat-KO 73.8, Fibroblast inh 98.6 and H69AR growth 86K 3.8*.
For CCC(C)(C)n1nnnc1C(c1cc2cc3c(cc2[nH]c1=O)OCO3)N1CCCCC1 (centres undefined) the results were PTEN del growth 88.8, HUVEC prolif 384 95.5, HCT116 bCat-KO 91.5, Fibroblast inh 97.3 and H69AR growth 86K 76.9.
Screening COCCNC(=O)/C(C#N)=C/c1ccc(-c2ccc(OC)cc2[N+](=O)[O-])o1 returned PTEN del growth 32.8 and HCT116 bCat-KO 79.7.
Screening CCSC1=C(C#N)C(c2ccccc2OC)CC(=O)N1 (centres undefined) returned PTEN del growth 94.4, HUVEC prolif 384 112.6, HCT116 bCat-KO 92.3, Fibroblast inh 97.8 and H69AR growth 86K 86.9.
`O=C1C=C(Nc2ccc(O)cc2)CC(c2ccco2)C1` (centres undefined) gave PTEN del growth 31.8, HUVEC prolif 384 64.1, HCT116 bCat-KO 38.5, Fibroblast inh 80.0 and H69AR growth 86K 26.2*.
Screening Cn1c(SCC(=O)c2ccc3c(c2)OCO3)nnc1C1COc2ccccc2O1 (centres undefined) returned PTEN del growth 79.2, HUVEC prolif 384 89.7, HCT116 bCat-KO 83.8, Fibroblast inh 95.6 and H69AR growth 86K 59.1.
Screening COc1cc(C(=O)O/N=C2\C=CC(=O)C(C)=C2)cc(OC)c1OC returned PTEN del growth 1.4* and HCT116 bCat-KO 1.5*.
`COc1ccc(/C=C2/C(=O)N(CC3CCCO3)C(=S)N2C)c(OC)c1` (centres undefined) gave PTEN del growth 84.0 and HCT116 bCat-KO 89.8.
For CC(C)(CO)N=C1NS(=O)(=O)c2cc([N+](=O)[O-])ccc21 the results were PTEN del growth 58.1 and HCT116 bCat-KO 65.4.
O=C(Nc1nnc(SCc2ccccn2)s1)C1CC(=O)N(c2ccccc2)C1 (centres undefined) was read as PTEN del growth 94.8 and HCT116 bCat-KO 93.6.
Cc1ccc(Cn2c(=N)n(CC(=O)c3ccc([N+](=O)[O-])cc3)c3ccccc32)cc1 was read as PTEN del growth 0.9* and HCT116 bCat-KO 0.9*.
CC(C)n1nc(C(=O)Nc2nc3ccc(S(C)(=O)=O)cc3s2)c2ccccc2c1=O was read as PTEN del growth 29.3, HUVEC prolif 384 106.9, HCT116 bCat-KO 29.4, Fibroblast inh 49.8* and H69AR growth 86K 91.8.
